Experimental data as given in ChEMBL document CHEMBL1154414, “In vitro and in vivo activities of T-705 against arenavirus and bunyavirus infections” (Antimicrob Agents Chemother, 2007).
Calls of active or inactive are those of the source. The rule behind the calls is not given here.

Legend:
Punta Toro virus [1] = assay: Antiviral activity against 50 PFU Punta Toro virus Adames infected C57BL/6 mouse assessed as mean serum ALT levels at 10 mg/kg, po twice daily administered 24 hrs post viral challenge measured on day 3 of viral infection; assay type: functional
Outline: (§1)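 Subcutaneous PTV infection was followed by oral gavage twice daily with drug suspended in 0.4% CMC. Serum was collected from 5 sacrificed mice per group (10 placebo) on day 3 or 4. ALT activity was measured by kinetic assay, and sham-infected mice set the baselines.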

Punta Toro virus [2] = assay: Antiviral activity against Punta Toro virus Adames infected Syrian golden hamster assessed as animals with detectable virus level in liver at 60 mg/kg, po twice daily administered 4 hrs before viral challenge measured on day 4 of viral infection; assay type: functional
Punta Toro virus [3] = assay: Antiviral activity against 500 PFU Punta Toro virus Adames infected C57BL/6 mouse assessed as mean serum ALT levels at 30 mg/kg, po twice daily administered 24 hrs post viral challenge measured on day 3 of viral infection; assay type: functional
Outline: (§2)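 C57BL/6 mice received subcutaneous PTV, then oral gavage twice daily for 5–7 days. T-705 was given in 0.4% CMC and ribavirin in saline. Five mice per group (10 placebo) were killed on day 3 or 4, and serum was collected. ALT activity was measured by kinetic assay. Three sham-infected mice set baselines.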

Pichinde virus [4] = assay: Antiviral activity against Pichinde virus An 4763 infected Syrian golden hamster assessed as mean serum ALT levels at 60 mg/kg, po twice daily for 7 days administered 4 hrs before viral-challenge measured on day 7 of viral infection; assay type: functional
Pichinde virus [5] = assay: Antiviral activity against Pichinde virus An 4763 infected Syrian golden hamster assessed as inhibition of liver damage at 20 mg/kg, po twice daily for 7 days administered 24 hrs post viral-challenge measured on day 7 of viral infection; assay type: functional, organism-based; set-up: dose 20 mg/kg
Punta Toro virus [6] = assay: Antiviral activity against 500 PFU Punta Toro virus Adames infected C57BL/6 mouse assessed as mean day of death at 5 mg/kg, po twice daily for 5 days administered 4 hrs before viral challenge; assay type: functional
Outline: (§3)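 Groups of 15 mice (25–30 placebo) were inoculated subcutaneously with PTV. Drug in 0.4% carboxymethylcellulose was given by oral gavage twice daily.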

Pichinde virus [7] = assay: Antiviral activity against Pichinde virus An 4763 infected Syrian golden hamster assessed as animals with detectable virus level in serum at 20 mg/kg, po twice daily for 7 days administered 72 hrs post viral-challenge measured on day 7 of viral infection; assay type: functional
Outline: (§4)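 Hamsters (groups of 15, placebo 25-30) were dosed orally by gavage twice daily (drug suspended in 0.4% CMC) after bilateral intraperitoneal challenge with 65 PFU. Five per group were killed on day 7. Liver homogenate or serum was serially diluted onto triplicate B-SC-1 wells, CPE was read at 6-8 days, and the 50% endpoint was taken. Range was 2.8-9.5 log10 CCID50/0.1 g or 0.1 ml, with undetectable assigned <2.8.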

Junin virus = assay: Antiviral activity against Junin virus Candid-1 assessed as reduction of 1 log10 unit viral titer yields after 7 to 8 days; assay type: functional; details: Mammarenavirus juninense
Pichinde virus [8] = assay: Antiviral activity against Pichinde virus An 4763 infected Syrian golden hamster assessed as […] survival administered po twice daily for 7 days administered 4 hrs before viral-challenge; assay type: functional, organism-based
Punta Toro virus [9] = assay: Antiviral activity against 500 PFU Punta Toro virus Adames infected C57BL/6 mouse assessed as mean day of death at 100 mg/kg, po twice daily for 5 days administered 4 hrs before viral challenge; assay type: functional; outline: as §3
Punta Toro virus [10] = assay: Antiviral activity against 500 PFU Punta Toro virus Adames infected C57BL/6 mouse assessed as mean serum ALT levels at 5 mg/kg, po twice daily administered 4 hrs before viral challenge measured on day 3 of viral infection; assay type: functional; outline: as §2
Punta Toro virus [11] = assay: Antiviral activity against 500 PFU Punta Toro virus Adames infected C57BL/6 mouse assessed as mean day of death at 30 mg/kg, po twice daily for 5 days administered 24 hrs post viral challenge; assay type: functional; outline: as §3
Punta Toro virus [12] = assay: Antiviral activity against 500 PFU Punta Toro virus Adames infected C57BL/6 mouse assessed as mean viral titer per 0.1 mL of serum at 75 mg/kg, po twice daily administered 4 hrs before viral challenge measured on day 4 of viral infection; assay type: functional
Outline: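 Mice were infected subcutaneously with PTV and dosed by oral gavage twice daily; 5 per group (10 placebo) were killed on day 3 or 4. Liver homogenate or serum was serially diluted onto triplicate LLC-MK2 monolayers, and CPE was read 6–8 days later. 50% endpoints gave log10 CCID50 per 0.1 g liver or 0.1 ml serum. Detection range was 2.8–9.5; undetectable samples were assigned <2.8.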

Pichinde virus [13] = assay: Antiviral activity against Pichinde virus An 4763 infected Syrian golden hamster assessed as animals with detectable virus level in serum at 50 mg/kg, po twice daily for 7 days administered 72 hrs post viral-challenge measured on day 7 of viral infection; assay type: functional; outline: as §4
Punta Toro virus [14] = assay: Antiviral activity against 50 PFU Punta Toro virus Adames infected C57BL/6 mouse assessed as mean viral titer per 0.1 g of liver at 10 mg/kg, po twice daily administered 24 hrs post viral challenge measured on day 3 of viral infection; assay type: functional
Outline: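 Mice were infected subcutaneously with PTV and dosed by oral gavage twice daily with drug in 0.4% CMC. Five per group (10 placebo) were sacrificed on day 3 or 4. Serially diluted liver homogenate or serum went into triplicate LLC-MK2 wells, and CPE 50% endpoints were read at 6–8 days. The range was 2.8–9.5 log10 CCID50/0.1 g or 0.1 ml, with undetectable samples set to 2.8 and saturated samples to 9.5.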

Punta Toro virus [15] = assay: Antiviral activity against 500 PFU Punta Toro virus Adames infected C57BL/6 mouse assessed as mean serum ALT levels at 10 mg/kg, po twice daily administered 24 hrs post viral challenge measured on day 3 of viral infection; assay type: functional; outline: as §1
Punta Toro virus [16] = assay: Antiviral activity against Punta Toro virus Adames infected Syrian golden hamster assessed as mean serum ALT levels at 15 mg/kg, po twice daily administered 4 hrs before viral challenge measured on day 4 of viral infection; assay type: functional
Punta Toro virus [17] = assay: Antiviral activity against 500 PFU Punta Toro virus Adames infected C57BL/6 mouse assessed as animals with detectable virus level in serum at 30 mg/kg, po twice daily administered 24 hrs post viral challenge measured on day 3 of viral infection; assay type: functional
Outline: (§5)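 T-705 was suspended in 0.4% carboxymethylcellulose and given by oral gavage twice daily. Mice were infected subcutaneously with PTV. Five mice per group (10 placebo) were sacrificed on day 3 or 4. Liver homogenate or serum was serially diluted onto triplicate LLC-MK2 monolayers, and CPE was read at 6–8 days. The detection limit was 2.8 log10 CCID50 per 0.1 g liver or 0.1 ml serum.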

Punta Toro virus [18] = assay: Antiviral activity against Punta Toro virus Adames infected Syrian golden hamster assessed as inhibition of liver damage at 60 mg/kg, po twice daily administered 4 hrs before viral challenge measured on day 4 of viral infection; assay type: functional, organism-based; set-up: dose 60 mg/kg
Punta Toro virus [19] = assay: Antiviral activity against 500 PFU Punta Toro virus Adames infected C57BL/6 mouse assessed as inhibition of liver damage at 200 mg/kg, po twice daily administered 4 hrs before viral challenge measured on day 4 of viral infection; assay type: functional, organism-based; set-up: dose 200 mg/kg
Outline: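 Mice were infected with PTV subcutaneously and dosed by oral gavage twice daily (0.4% CMC vehicle). Five animals per group (10 placebo) were sacrificed on day 3 or 4. Livers were scored 0–4 for hepatic icterus, where 0 is normal and 4 is maximal yellow coloration.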

Punta Toro virus [20] = assay: Antiviral activity against 500 PFU Punta Toro virus Adames infected C57BL/6 mouse assessed as animals with detectable virus level in serum at 75 mg/kg, po twice daily administered 4 hrs before viral challenge measured on day 4 of viral infection; assay type: functional; outline: as §5

Structure (SMILES) | Activity (Punta Toro virus [1]) | Activity (Punta Toro virus [3]) | Activity (Pichinde virus [7]) | Activity (Punta Toro virus [11]) | Activity (Pichinde virus [13]) | log10CCID50 (Punta Toro virus [14]) | Activity (Punta Toro virus [15]) | Activity (Punta Toro virus [17]) | also measured
NC(=O)c1nc(F)cnc1O [FAVIPIRAVIR] | 3273 IU/L | 900 IU/L | 100% | 5 days | 100% | <2.8 | 3302 IU/L | 80% | Activity (Punta Toro virus [2]): 20%; Activity (Pichinde virus [4]): 23 IU/L; Activity (Pichinde virus [5]): Active; Activity (Punta Toro virus [6]): 4.9 days; EC90 (Junin virus): 7 µM; Activity (Pichinde virus [8]): Dose-dependent effect; Activity (Punta Toro virus [9]): >21 days; Activity (Punta Toro virus [10]): 2461 IU/L; log10CCID50 (Punta Toro virus [12]): <3.3; Activity (Punta Toro virus [16]): 204 IU/L; Activity (Punta Toro virus [18]): Active; Activity (Punta Toro virus [19]): Active
NC(=O)c1ncn([C@@H]2O[C@H](CO)[C@@H](O)[C@H]2O)n1 [RIBAVIRIN] | 846 IU/L | 450 IU/L | 100% | 5.3 days | 100% | <3.3 | 2150 IU/L | 80% | Activity (Punta Toro virus [20]): 20%
